The subject of data set [1] is A549. The experiment in a line: Cytotoxicity against human A549 cells by SRB assay. Format: functional, cell-based. Background: In SRB staining, fixed cells bind dye roughly in proportion to their protein.
The test system of data set [2] is HCT-15. The experiment in a line: Cytotoxicity against human HCT15 cells by SRB assay. Format: functional, cell-based.
The nature of data set [3]: Cytotoxicity against mouse BV2 cells assessed as cell viability at 20 uM by MTT assay relative to control. Format: cell-based, BV-2. Conditions: read-out: Activity. A general note: Formazan colour is commonly taken as a measure of viable cells.
Data set [4] deals with SK-MEL-2. Nature of the data set: Cytotoxicity against human SK-MEL-2 cells by SRB assay. Format: functional, cell-based.
Data set [5] can be described thus: Antiinflammatory activity against LPS-stimulated mouse BV2 cells assessed as inhibition of nitric oxide production preincubated for 30 mins followed by LPS stimulation measured after 24 hrs by Griess assay. Conditions: BV-2. Format: functional, cell-based. The method, boiled down:
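Murine BV2 microglial cells were activated with lipopolysaccharide. NO released into the culture medium was measured, and IC50 was derived from the inhibition of NO production. L-NMMA was the positive control.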
In general terms: Griess reagent forms a coloured azo dye with nitrite.

For data set [6], the system named is C6. Nature of the data set: Neuroprotective activity in rat C6 cells assessed as stimulation of NGF release at 20 uM after 24 hrs by ELISA relative to control. In kind it is functional. The method, boiled down:
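C6 rat glioma cells were treated with each compound at 20 μM, and NGF secreted into the medium was measured. Stimulation is given as percent of control, and 6-shogaol was the positive control.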

For data set [7], the system named is SK-OV-3. Nature of the data set: Cytotoxicity against human SKOV3 cells by SRB assay. Format: functional, cell-based.

As to `COc1cc(C[C@H]2CO[C@@H](c3cc(OC)c(O)c(OC)c3)[C@H]2CO[C@@H]2O[C@@H](C)[C@H](O)[C@@H](O)[C@H]2O)cc(OC)c1O`, the IC50 – broadly, the concentration needed to halve the response being measured – is over 10 µM in data set [1]; over 10 µM in data set [2]; over 10 µM in data set [4]; 29.8 µM in data set [5]; over 10 µM in data set [7]. Moreover, the viability at 20 µM in data set [3] was 113%. For the same molecule, in data set [6], the Activity came out at 124.67%.

Turning to `COc1cc([C@H]2c3cc(O)c(OC)cc3C[C@@H](CO)[C@@H]2CO[C@@H]2O[C@@H](C)[C@H](O)[C@@H](O)[C@H]2O)ccc1O` [AVICULIN], the 50% inhibitory concentration (IC50) was over 10 µM in data set [1]; over 10 µM in data set [2]; over 10 µM in data set [4]; 40.2 µM in data set [5]; over 10 µM in data set [7]. The viability at 20 µM in data set [3] was 96.1%. The Activity in data set [6] turned out to be 123.06%.

Regarding `COc1cc([C@H]2Oc3c(OC)cc(CCCO)cc3[C@@H]2CO[C@@H]2O[C@@H](C)[C@H](O)[C@@H](O)[C@H]2O)ccc1O`, the IC50 in data set [1], in data set [2], in data set [4] and in data set [7] was over 10 µM in each case. The viability at 20 µM in data set [3] was determined as 97.4%. Moreover, in data set [6], the Activity is recorded as 102.88%.

For the molecule `CCCCC/C=C/C(=O)CCc1ccc(O)c(OC)c1` [SHOGAOL], in data set [6], the Activity worked out at 141.75%.

Take `COc1cc(C[C@@H]2CO[C@@H](c3cc(OC)c(O)c(OC)c3)[C@@H]2CO[C@@H]2O[C@@H](C)[C@H](O)[C@@H](O)[C@H]2O)cc(OC)c1O`: the IC50 in data set [1] was over 10 µM; in data set [2] it was over 10 µM; in data set [4], over 10 µM; in data set [5], 199 µM; in data set [7], over 10 µM. In addition, the viability at 20 µM in data set [3] amounted to 97.1%.

As to `CNC(=N)NCCC[C@H](N)C(=O)O` [TILARGININE], the viability at 20 µM in data set [3] is 106%. Besides, the IC50 in data set [5] was 24.8 µM.

Turning to `COc1cc(C[C@@H]2CO[C@@H](c3ccc(O)c(OC)c3)[C@@H]2CO[C@@H]2O[C@@H](C)[C@H](O)[C@@H](O)[C@H]2O)ccc1O`, the IC50 was over 10 µM in data set [1]; over 10 µM in data set [2]; over 10 µM in data set [4]; 180 µM in data set [5]; over 10 µM in data set [7]. In addition, the viability at 20 µM in data set [3] was found to be 102%. Also, the Activity in data set [6] is 144.31%.

Consider `COc1cc([C@@H]2Oc3c(OC)cc(CCCO)cc3[C@H]2CO[C@@H]2O[C@@H](C)[C@H](O)[C@@H](O)[C@H]2O)cc(OC)c1O`, for which the IC50 in data set [1], in data set [2], in data set [4] and in data set [7] was over 10 µM throughout. For the same molecule, in data set [3], the viability at 20 µM is 104%. The Activity in data set [6] is listed as 106.85%.

With `COc1cc([C@H]2c3c(cc(OC)c(O)c3OC)C[C@@H](CO)[C@@H]2CO[C@@H]2O[C@H](CO)[C@@H](O)[C@H](O)[C@H]2O)cc(OC)c1O`, the IC50 is over 10 µM in data set [1]; over 10 µM in data set [2]; over 10 µM in data set [4]; 37.7 µM in data set [5]; over 10 µM in data set [7]. Further, in data set [3], the viability at 20 µM amounted to 99.7%.

For `COc1cc(C[C@H](CO)[C@@H](CO[C@@H]2O[C@@H](C)[C@H](O)[C@@H](O)[C@H]2O)Cc2cc(OC)c(O)c(OC)c2)cc(OC)c1O`, the IC50 is over 10 µM in data set [1]; over 10 µM in data set [2]; over 10 µM in data set [4]; 21.3 µM in data set [5]; over 10 µM in data set [7]. Also, in data set [3], the viability at 20 µM was found to be 104%. Further, in data set [6], the Activity was 167.61%.

For `COc1cc([C@H]2c3c(cc(OC)c(O)c3OC)C[C@@H](CO)[C@@H]2CO[C@@H]2O[C@@H](C)[C@H](O)[C@@H](O)[C@H]2O)cc(OC)c1O`, the IC50 in data set [1] is over 10 µM; in data set [2], over 10 µM; in data set [4], over 10 µM; in data set [5], 31.9 µM; in data set [7] it was over 10 µM. For the same molecule, the viability at 20 µM in data set [3] is 99.1%.

With `COc1cc([C@H]2Oc3c(OC)cc(CCCO)cc3[C@@H]2CO[C@@H]2O[C@H](CO)[C@@H](O)[C@H](O)[C@H]2O)ccc1O`, the IC50 in data set [1], in data set [2], in data set [4] and in data set [7] was over 10 µM in each case. In data set [3], the viability at 20 µM was found to be 97.2%. The Activity in data set [6] came out at 140.04%.

Consider `COc1cc([C@H]2Oc3c(OC)cc(CCCO)cc3[C@@H]2CO[C@@H]2O[C@@H](C)[C@H](O)[C@@H](O)[C@H]2O)cc(OC)c1O`, for which the half-inhibitory concentration (IC50) in data set [1], in data set [2], in data set [4] and in data set [7] was over 10 µM in each case. Also, the viability at 20 µM in data set [3] stood at 98.2%. Besides, the Activity in data set [6] worked out at 151.74%.

Source of the values: ChEMBL document CHEMBL3580549, “Lignan Glycosides from the Twigs of Chaenomeles sinensis and Their Biological Activities” (J Nat Prod, 2015).
